In brackets after ≈: the same amount, converted by molar mass. Activity calls are given as the source filed them. No cut-off for these calls is given here.
Key:
[1] = Solubility of compound in 0.1 M HCl solution at pH 1.2 at 1 mg incubated for 4 hrs under shaking conditions by liquid chromotography; assay type: physicochemical
Procedure, shortened: (§1)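 1 mg of compound was added to 1 mL of PBS pH 7.4 or 0.1 M HCl, in triplicate. Suspensions were vortexed 1 min, shaken 4 h at 25 °C, then centrifuged 13000 rpm for 15 min at 25 °C. Supernatant was quantified by reverse-phase UHPLC (UV 260–280 nm) against a single-point calibration of compound in DMSO.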

[2] = target: T1, Enoyl-[acyl-carrier-protein] reductase [NADH] (Mycobacterium tuberculosis) (UniProt P9WGR1); test: Time dependent inhibition of Mycobacterium tuberculosis InhA
T1 sequence (whole entry): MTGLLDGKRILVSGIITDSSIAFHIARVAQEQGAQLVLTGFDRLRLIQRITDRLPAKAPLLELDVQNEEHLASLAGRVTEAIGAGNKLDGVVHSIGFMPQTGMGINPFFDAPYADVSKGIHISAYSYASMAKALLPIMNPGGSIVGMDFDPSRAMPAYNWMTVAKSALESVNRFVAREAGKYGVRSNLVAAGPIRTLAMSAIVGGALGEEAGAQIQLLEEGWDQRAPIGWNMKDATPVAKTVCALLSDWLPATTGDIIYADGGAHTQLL

[3] = target: T2, Enoyl-[acyl-carrier-protein] reductase [NADH] (Mycobacterium tuberculosis, UniProt P9WGR1); test: Inhibition of Mycobacterium tuberculosis InhA-catalysed chemical reaction in presence of NADH measured for 1 min by UV/Visible spectrophotometry
T2 sequence (P9WGR1 whole entry): T1 sequence (whole entry)
Procedure, shortened: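 Recombinant MtInhA reaction at 25 °C in 100 mM Pipes pH 7.0, started by adding 2.2 μM enzyme and followed for 1 min. Substrate is DD-CoA, made from 2-trans-dodecenoic acid and CoA.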

[4] = Selectivity index, ratio of CC50 for human HepG2 cells by MTT assay to MIC for pan-sensitive Mycobacterium tuberculosis H37Rv ATCC 27294; assay type: toxicity; conditions: read-out: Selectivity Index
[5] = target: T1, Enoyl-[acyl-carrier-protein] reductase [NADH] (Mycobacterium tuberculosis); test: Binding affinity to Mycobacterium tuberculosis InhA assessed as gibbs free energy change at 250 uM in presence of NADH by fluorescence spectroscopy
Procedure, shortened: (§2)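 Titration of pre-formed MtInhA:NADH complex (2 mL of 3 μM enzyme with 20 μM NADH), adding microliter aliquots of 250 μM ligand stock with dilution kept ≤1%. Intrinsic fluorescence read at 295 nm excitation, 310–500 nm emission. Temperatures 15, 20, 25 and 30 °C. KD is fitted to a hyperbolic isotherm. ΔH°, ΔS° and ΔG° come from van't Hoff analysis of KD across temperatures.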

[6] = target: T2, Enoyl-[acyl-carrier-protein] reductase [NADH]; test: Noncompetitive inhibition of Mycobacterium tuberculosis InhA using DD-CoA as substrate assessed as inhibition constant for enzyme-inhibitor binary complex in presence of varying concentrations of NADH by double reciprocal plot analysis
[7] = Cytotoxicity against human HepG2 cells assessed as reduction in cell viability incubated for 72 hrs by neutral red uptake assay; assay type: toxicity, cell-based
Procedure, shortened: (§3)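 Cells grown in DMEM with 10% FBS. HepG2 seeded at 4 × 10³ and Vero at 2 × 10³ cells/well, 24 h before dosing. Compounds at 1, 5 and 20 μM in 1% DMSO for 72 h at 37 °C, 5% CO2. MTT readout: 5 mg/mL reagent for 4 h, absorbance at 595 nm. Neutral red readout: 25 μg/mL dye for 3 h, then acid-ethanol desorb. Viability is expressed relative to 1% DMSO controls.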

[8] = Metabolic stability in rat liver microsomes assessed as half life at 2 uM measured upto 30 mins by HPLC/MS/MS analysis; assay type: ADME, Microsome
Procedure, shortened: (§4)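 Compounds at 2 μM incubated at 37 °C with 1 mg/mL rat liver microsomes containing NADPH. Parent compound consumption followed over time.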

[9] = Permeability of compound at 10 uM measured after 5 hrs by PAMPA assay; assay type: ADME; conditions: read-out: permeability
Procedure, shortened: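 PAMPA: compounds at 10 μM in 2% DMSO added to a pH 7.4 donor phase, 5 h at room temperature. Receptor-side concentration (pH 7.4) measured to derive permeation rate. Alprenolol is the analytical control.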

[10] = target: T1, Enoyl-[acyl-carrier-protein] reductase [NADH] (Mycobacterium tuberculosis); test: Binding affinity to Mycobacterium tuberculosis InhA assessed as change in entropy at 250 uM in presence of NADH by fluorescence spectroscopy
[11] = Selectivity index, ratio of CC50 for African green monkey Vero cells by MTT assay to MIC for pan-sensitive Mycobacterium tuberculosis H37Rv ATCC 27294; assay type: toxicity, cell-based; conditions: read-out: Selectivity Index
[12] = Cytotoxicity against human HepG2 cells assessed as reduction in cell viability incubated for 72 hrs by MTT assay; assay type: toxicity, cell-based; procedure, shortened: as §3
Escherichia coli = test: Antibacterial activity against Escherichia coli ATCC 25922 assessed as inhibition of bacterial growth at 20 uM by broth microdilution method; assay type: functional, organism-based
Procedure, shortened: (§5)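 Broth microdilution in triplicate against a small bacterial panel, with compounds tested at 20 μM for growth inhibition.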

Klebsiella pneumoniae = test: Antibacterial activity against multidrug-resistant Klebsiella pneumoniae clinical isolates assessed as inhibition of bacterial growth at 20 uM by broth microdilution method; assay type: functional, organism-based; procedure, shortened: as §5
[13] = Solubility of compound in PBS at pH 7.4 at 1 mg incubated for 4 hrs under shaking conditions by liquid chromotography; assay type: physicochemical; procedure, shortened: as §1
[14] = Metabolic stability in rat liver microsomes assessed as intrinsic clearance at 2 uM measured upto 30 mins by HPLC/MS/MS analysis; assay type: ADME, Microsome; conditions: read-out: CLH; procedure, shortened: as §4
[15] = system: Mycobacterium tuberculosis; test: Antibacterial activity against pan-sensitive Mycobacterium tuberculosis H37Rv ATCC 27294 measured after 7 days by resazurin dye based assay; assay type: functional; conditions: H37Rv ATCC 27294, 168 h, time 7 day
Procedure, shortened: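 Resazurin reduction microplate assay (REMA) in Middlebrook 7H9 broth with 10% ADC and 5% DMSO. Compounds come from 2 mg/mL DMSO stocks and are 2-fold serially diluted, top concentration 0.08–40 μg/mL depending on solubility. MIC is the lowest concentration preventing the blue-to-pink colour change. Three independent experiments; the reported value is the modal or the highest value.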

[16] = target: T2, Enoyl-[acyl-carrier-protein] reductase [NADH]; test: Binding affinity to Mycobacterium tuberculosis InhA assessed as dissociation constant at 250 uM at 25 degreeC in presence of NADH by fluorescence spectroscopy; procedure, shortened: as §2
[17] = target: T2, Enoyl-[acyl-carrier-protein] reductase [NADH]; test: Noncompetitive inhibition of Mycobacterium tuberculosis InhA using DD-CoA as substrate assessed as inhibition constant for enzyme-substrate-inhibitor ternary complex in presence of varying concentrations of NADH by double reciprocal plot analysis
Acinetobacter baumannii = test: Antibacterial activity against multidrug-resistant Acinetobacter baumannii clinical isolates assessed as inhibition of bacterial growth at 20 uM by broth microdilution method; assay type: functional, organism-based; procedure, shortened: as §5
[18] = Chemical stability in PBS at pH 7.4 assessed as reduction in parent compound at 1 to 10 uM measured after 24 hrs by HPLC-EM/MS analysis; assay type: physicochemical; conditions: dose 1-10 µM, read-out: Drug degradation
Procedure, shortened: (§6)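 Compounds at 1–10 μM incubated 24 h at 37 °C in three media: pH 1.2 (0.1 M HCl), pH 7.4 (PBS) and pH 9.1 (0.1 M NH4HCO3). Remaining parent compound quantified afterward.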

[19] = Chemical stability in PBS at pH 7.4 assessed as parent compound remaining at 1 to 10 uM measured after 24 hrs by HPLC-EM/MS analysis; assay type: physicochemical; conditions: dose 1-10 µM, read-out: Stability; procedure, shortened: as §6
[20] = target: T1, Enoyl-[acyl-carrier-protein] reductase [NADH] (Mycobacterium tuberculosis); test: Binding affinity to Mycobacterium tuberculosis InhA assessed as change in enthalpy at 250 uM in presence of NADH by fluorescence spectroscopy
[21] = Chemical stability in 0.1 M NH4HCO3 solution at pH 9.1 assessed as parent compound remaining at 1 to 10 uM measured after 24 hrs by HPLC-EM/MS analysis; assay type: physicochemical; conditions: dose 1-10 µM, read-out: Stability; procedure, shortened: as §6
[22] = target: T2, Enoyl-[acyl-carrier-protein] reductase [NADH]; test: Competitive inhibition of Mycobacterium tuberculosis InhA using varying concentrations of DD-CoA as substrate assessed as inhibition constant for enzyme-inhibitor binary complex in presence of NADH by Lineweaver-Burk plot analysis
Procedure, shortened: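 Steady-state kinetics with recombinant MtInhA in 100 mM Pipes pH 7.0 at 25 °C. NADH fixed at 60 μM, DD-CoA varied 15–135 μM, inhibitor at fixed-varied levels of 0.2–4 μM. Kis is fitted to the competitive inhibition equation.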

Staphylococcus aureus = test: Antibacterial activity against Staphylococcus aureus ATCC 25923 assessed as inhibition of bacterial growth at 20 uM by broth microdilution method; assay type: functional, organism-based; procedure, shortened: as §5
[23] = Selectivity index, ratio of CC50 for human HepG2 cells by neutral red uptake assay to MIC for pan-sensitive Mycobacterium tuberculosis H37Rv ATCC 27294; assay type: toxicity; conditions: read-out: Selectivity Index
[24] = Cytotoxicity against African green monkey Vero cells assessed as reduction in cell viability incubated for 72 hrs by neutral red uptake assay; assay type: toxicity, cell-based; conditions: chlorocebus sabaeus; procedure, shortened: as §3
[25] = Selectivity index, ratio of CC50 for African green monkey Vero cells by neutral red uptake assay to MIC for pan-sensitive Mycobacterium tuberculosis H37Rv ATCC 27294; assay type: toxicity, cell-based; conditions: read-out: Selectivity Index
[26] = Chemical stability in 0.1 M HCl solution at pH 1.2 assessed as parent compound remaining at 1 to 10 uM measured after 24 hrs by HPLC-EM/MS analysis; assay type: physicochemical; conditions: dose 1-10 µM, read-out: Stability; procedure, shortened: as §6
[27] = Cytotoxicity against African green monkey Vero cells assessed as reduction in cell viability incubated for 72 hrs by MTT assay; assay type: toxicity, cell-based; conditions: chlorocebus sabaeus; procedure, shortened: as §3

For `CSc1ccc2nc(C)cc(Nc3ccc(N4CCCCC4)cc3)c2c1`, the solubility thermodynamic at 4 h [1] was greater than 2700 µM, the TDI [2] was “inactive” and the IC50 [3] was 1000 nM. For the same compound, the selectivity ratio [4] was 14.7, the deltaG [5] was -8.3 kcal/mol and the Ki [6] was 430 nM. It also gave a CC50 at 72 h [7] of 12200 nM, a half-life at 2 µM [8] of 5.9 min and a Papp at 5 h, 10 µM [9] of 0.03 ×10⁻⁶ cm/s. The deltaS [10] was -55.7 cal/mol/K, the selectivity ratio [11] was 27.7 and the CC50 at 72 h [12] was 5900 nM. For the same compound, the Activity (Escherichia coli) was “inactive”, the Activity (Klebsiella pneumoniae) was “inactive” and the solubility thermodynamic at 4 h [13] was 38 µM (≈ 13.8 µg/mL). For the same compound, the CLint scaled at 2 µM [14] was 60 mL/min/kg, the MIC [15] was 0.4 µM (≈ 0.145 µg/mL) and the Kd [16] was 870 nM. The Ki [17] was 410 nM, the Activity (Acinetobacter baumannii) was “inactive” and the degraded at 24 h, up to 10 µM [18] was greater than 30%. The remaining at 24 h, up to 10 µM [19] was 68%, the deltaH [20] was -25.8 kcal/mol and the remaining at 24 h, up to 10 µM [21] was 100%. For the same compound, the Ki [22] was 620 nM, the Activity (Staphylococcus aureus) was “inactive” and the selectivity ratio [23] was 30.5. It also gave a CC50 at 72 h [24] of 8500 nM, a selectivity ratio [25] of 21.2 and a remaining at 24 h, up to 10 µM [26] of 100%. For the same compound, the CC50 at 72 h [27] was 11100 nM.
